Key:
Assay type in all cases: functional
Design in all cases: scale not given: the % may be the effect or the level left
T47D = experiment: Growth inhibition of human T47D cells assessed tumor cell growth at 10^-5 M
How it was run: (§1)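 Single-dose screen at 10^-5 M across the 60 human tumor cell line panel, run to NCI standards. The value is the percent growth of each cell line in the presence of compound. Compounds active at this dose moved on to five-concentration testing (10^-4 to 10^-8 M).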

MOLT-4 = experiment: Growth inhibition of human MOLT4 cells assessed tumor cell growth at 10^-5 M
How it was run: (§2)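 NCI 60-human-tumor-cell-line panel screen. Each compound was tested at a single concentration of 10^-5 M, and percent growth of tumor cells was recorded for each cell line. Growth inhibition was expressed from these percent-growth values.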

DU-145 = experiment: Growth inhibition of human DU145 cells assessed tumor cell growth at 10^-5 M; how it was run: as §2
LOX IMVI = experiment: Growth inhibition of human LOXIMVI cells assessed tumor cell growth at 10^-5 M; how it was run: as §2
HCT-15 = experiment: Growth inhibition of human HCT15 cells assessed tumor cell growth at 10^-5 M; how it was run: as §2
ACHN = experiment: Growth inhibition of human ACHN cells assessed tumor cell growth at 10^-5 M; how it was run: as §2
U-251 = experiment: Growth inhibition of human U251 cells assessed tumor cell growth at 10^-5 M; how it was run: as §1
HCT-116 = experiment: Growth inhibition of human HCT116 cells assessed tumor cell growth at 10^-5 M; how it was run: as §2
PC-3 = experiment: Growth inhibition of human PC3 cells assessed tumor cell growth at 10^-5 M; how it was run: as §2
SK-OV-3 = experiment: Growth inhibition of human SKOV3 cells assessed tumor cell growth at 10^-5 M; how it was run: as §2
SK-MEL-28 = experiment: Growth inhibition of human SK-MEL-28 cells assessed tumor cell growth at 10^-5 M; how it was run: as §2
MDA-MB-231 = experiment: Growth inhibition of human MDA-MB-231 cells assessed tumor cell growth at 10^-5 M; how it was run: as §2
786-0 = experiment: Growth inhibition of human 786-0 cells assessed tumor cell growth at 10^-5 M; how it was run: as §2
SK-MEL-2 = experiment: Growth inhibition of human SK-MEL-2 cells assessed tumor cell growth at 10^-5 M; how it was run: as §2
HL-60(TB) = experiment: Growth inhibition of human HL-60(TB) cells assessed tumor cell growth at 10^-5 M
How it was run: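 HL-60(TB), part of the 60-line panel, tested at a single concentration of 10^-5 M. The read-out is percent tumor cell growth relative to untreated growth.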

Malme-3M = experiment: Growth inhibition of human MALME-3M cells assessed tumor cell growth at 10^-5 M; how it was run: as §2
NCI-H23 = experiment: Growth inhibition of human NCI-H23 cells assessed tumor cell growth at 10^-5 M; how it was run: as §2
COLO 205 = experiment: Growth inhibition of human COLO205 cells assessed tumor cell growth at 10^-5 M; how it was run: as §2
TK-10 = experiment: Growth inhibition of human TK10 cells assessed tumor cell growth at 10^-5 M; how it was run: as §1
HT-29 = experiment: Growth inhibition of human HT-29 cells assessed tumor cell growth at 10^-5 M; how it was run: as §2
OVCAR-5 = experiment: Growth inhibition of human OVCAR5 cells assessed tumor cell growth at 10^-5 M; how it was run: as §2
SK-MEL-5 = experiment: Growth inhibition of human SK-MEL-5 cells assessed tumor cell growth at 10^-5 M; how it was run: as §2
SN12C = experiment: Growth inhibition of human SN12C cells assessed tumor cell growth at 10^-5 M; how it was run: as §2
K562 = experiment: Growth inhibition of human K562 cells assessed tumor cell growth at 10^-5 M; how it was run: as §2
CAKI-1 = experiment: Growth inhibition of human Caki1 cells assessed tumor cell growth at 10^-5 M; how it was run: as §2
KM12 = experiment: Growth inhibition of human KM12 cells assessed tumor cell growth at 10^-5 M; how it was run: as §2
SNB-19 = experiment: Growth inhibition of human SNB19 cells assessed tumor cell growth at 10^-5 M; how it was run: as §1
UACC-62 = experiment: Growth inhibition of human UACC62 cells assessed tumor cell growth at 10^-5 M; how it was run: as §1
SNB-75 = experiment: Growth inhibition of human SNB75 cells assessed tumor cell growth at 10^-5 M; how it was run: as §1
MDA-MB-468 = experiment: Growth inhibition of human MDA-MB-468 cells assessed tumor cell growth at 10^-5 M; how it was run: as §2
OVCAR-8 = experiment: Growth inhibition of human OVCAR8 cells assessed tumor cell growth at 10^-5 M; how it was run: as §2
SW-620 = experiment: Growth inhibition of human SW620 cells assessed tumor cell growth at 10^-5 M; how it was run: as §1
HOP-62 = experiment: Growth inhibition of human HOP62 cells assessed tumor cell growth at 10^-5 M; how it was run: as §2
EKVX = experiment: Growth inhibition of human EKVX cells assessed tumor cell growth at 10^-5 M; how it was run: as §2
CCRF-CEM = experiment: Growth inhibition of human CCRF-CEM cells assessed tumor cell growth at 10^-5 M; how it was run: as §2
NCI-H322M = experiment: Growth inhibition of human NCI-H322M cells assessed tumor cell growth at 10^-5 M; how it was run: as §2
MDA-MB-435 = experiment: Growth inhibition of human MDA-MB-435 cells assessed tumor cell growth at 10^-5 M; how it was run: as §2
A549 = experiment: Growth inhibition of human A549 cells assessed tumor cell growth at 10^-5 M; how it was run: as §2
SF-539 = experiment: Growth inhibition of human SF539 cells assessed tumor cell growth at 10^-5 M; how it was run: as §2
UACC-257 = experiment: Growth inhibition of human UACC257 cells assessed tumor cell growth at 10^-5 M; how it was run: as §1
UO-31 = experiment: Growth inhibition of human UO31 cells assessed tumor cell growth at 10^-5 M; how it was run: as §1
HCC 2998 = experiment: Growth inhibition of human HCC2998 cells assessed tumor cell growth at 10^-5 M; how it was run: as §2
SF-268 = experiment: Growth inhibition of human SF268 cells assessed tumor cell growth at 10^-5 M; how it was run: as §2
M14 = experiment: Growth inhibition of human M14 cells assessed tumor cell growth at 10^-5 M; how it was run: as §2
BT-549 = experiment: Growth inhibition of human BT549 cells assessed tumor cell growth at 10^-5 M; how it was run: as §2
MCF7 = experiment: Growth inhibition of human MCF7 cells assessed tumor cell growth at 10^-5 M; how it was run: as §2
IGROV-1 = experiment: Growth inhibition of human IGROV1 cells assessed tumor cell growth at 10^-5 M; how it was run: as §2
SF-295 = experiment: Growth inhibition of human SF295 cells assessed tumor cell growth at 10^-5 M; how it was run: as §2
NCI-H460 = experiment: Growth inhibition of human NCI-H460 cells assessed tumor cell growth at 10^-5 M; how it was run: as §2
OVCAR-3 = experiment: Growth inhibition of human OVCAR3 cells assessed tumor cell growth at 10^-5 M; how it was run: as §2
NCI-H522 = experiment: Growth inhibition of human NCI-H522 cells assessed tumor cell growth at 10^-5 M; how it was run: as §2
[1] = Growth inhibition of human Hs 578T cells assessed tumor cell growth at 10^-5 M; how it was run: as §2
HOP-92 = experiment: Growth inhibition of human HOP92 cells assessed tumor cell growth at 10^-5 M; how it was run: as §2
NCI/ADR-RES = experiment: Growth inhibition of human NCI/ADR-RES cells assessed tumor cell growth at 10^-5 M; how it was run: as §2
A498 = experiment: Growth inhibition of human A498 cells assessed tumor cell growth at 10^-5 M; how it was run: as §2
NCI-H226 = experiment: Growth inhibition of human NCI-H226 cells assessed tumor cell growth at 10^-5 M; how it was run: as §2
OVCAR-4 = experiment: Growth inhibition of human OVCAR4 cells assessed tumor cell growth at 10^-5 M; how it was run: as §2
RXF 393 = experiment: Growth inhibition of human RXF393 cells assessed tumor cell growth at 10^-5 M; how it was run: as §2
[2] = Growth inhibition of human […] cells assessed tumor cell growth at 10^-5 M; how it was run: as §2

CC1=NN(c2cccc(Cl)c2)C(=O)/C1=C\c1cn(C(=O)c2c(Cl)cccc2Cl)c2ccccc12
Activity (T47D): 77.75% | Activity (MOLT-4): 78.5% | Activity (DU-145): 113.79% | Activity (LOX IMVI): 91.86% | Activity (HCT-15): 102.31% | Activity (ACHN): 90.96% | Activity (U-251): 111.4% | Activity (HCT-116): 93.25% | Activity (PC-3): 93.89% | Activity (SK-OV-3): 93.9% | Activity (SK-MEL-28): 108.69% | Activity (MDA-MB-231): 82.49% | Activity (786-0): 101.2% | Activity (SK-MEL-2): 95.14% | Activity (HL-60(TB)): 95.11% | Activity (Malme-3M): 100.66% | Activity (NCI-H23): 78.46% | Activity (COLO 205): 105.8% | Activity (TK-10): 123.88% | Activity (HT-29): 110.62% | Activity (OVCAR-5): 78.09% | Activity (SK-MEL-5): 93.87% | Activity (SN12C): 100.77% | Activity (K562): 120.99% | Activity (CAKI-1): 89.11% | Activity (KM12): 100.84% | Activity (SNB-19): 100.95% | Activity (UACC-62): 84.14% | Activity (SNB-75): 81.76% | Activity (MDA-MB-468): 98.04% | Activity (OVCAR-8): 89.79% | Activity (SW-620): 96.65% | Activity (HOP-62): 92.85% | Activity (EKVX): 70.54% | Activity (CCRF-CEM): 107.14% | Activity (NCI-H322M): 99.91% | Activity (MDA-MB-435): 109.08% | Activity (A549): 103.17% | Activity (SF-539): 88.35% | Activity (UACC-257): 88.84% | Activity (UO-31): 75.46% | Activity (HCC 2998): 87.28% | Activity (SF-268): 99.71% | Activity (M14): 88.55% | Activity (BT-549): 95.67% | Activity (MCF7): 84.58% | Activity (IGROV-1): 100.26% | Activity (SF-295): 96.99% | Activity (NCI-H460): 102.74% | Activity (OVCAR-3): 105.51% | Activity (NCI-H522): 87.52% | Activity [1]: 93.53% | Activity (HOP-92): 75.93% | Activity (NCI/ADR-RES): 90.21% | Activity (A498): 102.24% | Activity (NCI-H226): 97.86% | Activity (OVCAR-4): 94.88% | Activity (RXF 393): 96.55%

O=C1/C(=C\c2cn(C(=O)c3c(Cl)cccc3Cl)c3ccccc23)c2ccccc2N1C(=O)c1c(Cl)cccc1Cl
Activity (T47D): 91.6% | Activity (MOLT-4): 84% | Activity (DU-145): 135% | Activity (LOX IMVI): 95.8% | Activity (HCT-15): 65.9% | Activity (ACHN): 78.6% | Activity (U-251): 87.1% | Activity (HCT-116): 82.5% | Activity (PC-3): 73.1% | Activity (SK-OV-3): 93.4% | Activity (SK-MEL-28): 103% | Activity (MDA-MB-231): 74.3% | Activity (786-0): 100% | Activity (SK-MEL-2): 92.3% | Activity (HL-60(TB)): 109% | Activity (Malme-3M): 94.9% | Activity (NCI-H23): 96.6% | Activity (COLO 205): 69% | Activity (TK-10): 101% | Activity (HT-29): 108% | Activity (OVCAR-5): 83.7% | Activity (SK-MEL-5): 84.8% | Activity (SN12C): 92.7% | Activity (K562): 85.2% | Activity (CAKI-1): 67.5% | Activity (KM12): 99.3% | Activity (SNB-19): 97.3% | Activity (UACC-62): 63.8% | Activity (SNB-75): 88.8% | Activity (MDA-MB-468): 126% | Activity (OVCAR-8): 94.1% | Activity (SW-620): 117% | Activity (HOP-62): 98.7% | Activity (EKVX): 99.4% | Activity (CCRF-CEM): 87% | Activity (NCI-H322M): 124% | Activity (MDA-MB-435): 112% | Activity (A549): 91.2% | Activity (SF-539): 95% | Activity (UACC-257): 104% | Activity (UO-31): 72% | Activity (HCC 2998): 116% | Activity (SF-268): 95.7% | Activity (M14): 94.2% | Activity (BT-549): 85.3% | Activity (MCF7): 84.8% | Activity (IGROV-1): 69.9% | Activity (SF-295): 90.6% | Activity (NCI-H460): 114% | Activity (OVCAR-3): 96.7% | Activity (NCI-H522): 87.4% | Activity [1]: 152% | Activity (HOP-92): 48.5% | Activity [2]: 75% | Activity (NCI/ADR-RES): 104% | Activity (A498): 126% | Activity (NCI-H226): 92.9% | Activity (OVCAR-4): 104% | Activity (RXF 393): 113%

— ChEMBL document CHEMBL1811814, “Synthesis and evaluation of indole, pyrazole, chromone and pyrimidine based conjugates for tumor growth inhibitory activities--development of highly efficacious cytotoxic agents” (Eur J Med Chem, 2010)
